# Results: PubChem BioAssay
# The other results are listed elsewhere or left out. Calls of active or inactive are those of the source.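 The calls were made as follows, unless noted: active = mean activation across triplicate tests above the threshold derived from the earlier primary screen (cut at about 5.5% in these data); inactive = the rest.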
# Molecular target: Oxysterols receptor LXR-beta (Homo sapiens) (UniProt P55055)
# Experiment: LXR agonists, Gal4 luciferase reporter, confirmation, counter-screen for hcDAF-12 agonist project, cell-based, luminescence, HEK293, H. contortus campaign (AID 743027;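 active = mean percent activation of the reporter above a cutoff set as the average over tested compounds plus their standard deviation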)
# Settings: HEK293 Gal4-LXR tk-luc reporter, 24 h, at 6.8 µM, stronger effect = higher value, normalized: DMSO 0%, positive control 100%
# In short: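 Assay system: HEK293 Gal4-LXR luciferase reporter cells; schedule: one-day compound treatment at 37 °C; signal: One-Glo luciferase luminescence; control set: DMSO and positive control; replicates: triplicate wells per compound; doses: 6.8 µM single dose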
# Chain of Oxysterols receptor LXR-beta (Homo sapiens) (P55055 whole entry, looked up, the tested form may be a part): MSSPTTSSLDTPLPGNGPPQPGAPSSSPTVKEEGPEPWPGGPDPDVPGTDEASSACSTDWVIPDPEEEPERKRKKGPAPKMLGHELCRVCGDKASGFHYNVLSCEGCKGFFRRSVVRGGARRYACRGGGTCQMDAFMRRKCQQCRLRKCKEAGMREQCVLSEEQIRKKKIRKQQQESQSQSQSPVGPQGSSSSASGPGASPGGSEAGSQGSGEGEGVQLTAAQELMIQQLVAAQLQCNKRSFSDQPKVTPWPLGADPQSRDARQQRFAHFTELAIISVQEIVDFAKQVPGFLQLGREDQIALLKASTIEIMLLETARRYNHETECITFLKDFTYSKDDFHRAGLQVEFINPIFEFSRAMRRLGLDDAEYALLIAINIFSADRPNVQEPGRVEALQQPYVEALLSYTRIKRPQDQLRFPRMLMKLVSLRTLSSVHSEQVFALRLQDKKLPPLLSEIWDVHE
row,Structure (SMILES),activation
1,CN(CC(=O)Nc1cccc(F)c1)C(=O)C1CC(=O)N(CCc2ccccc2)C1 (stereo unspecified),-0.05% (inactive)
2,COc1ccc(C2COC(=O)C2=N)c(NC(=O)c2ccccc2)c1 (stereo unspecified),-0.25% (inactive)
3,N#Cc1c(NC(=O)C2CCCO2)sc2c1CCCCC2 (stereo unspecified),1.18% (inactive)
4,Cc1ccccc1Nc1nnc(SCC(=O)c2cc3ccccc3o2)s1,-0.11% (inactive)
5,NNc1nc2c(Cl)cccc2s1,-0.01% (inactive)
6,CCc1ccc(-c2cc(C(=O)NN3CCN(C)CC3)c3ccccc3n2)cc1,-0.24% (inactive)
7,CC(=O)N1CCN(c2ccccc2NC(=S)NC(=O)c2cc3ccccc3o2)CC1,-0.28% (inactive)
8,c1ccc2sc(NN=C3CCCC3)nc2c1,1.38% (inactive)
9,CCc1cc2c(=O)c(-c3ccon3)c(N)oc2cc1OC,0.84% (inactive)
10,Cc1ccccc1C(=O)N[C@H](C(=O)N1CCC[C@H]1C(=O)NCc1ccccc1)C(C)C,-0.15% (inactive)
11,O=C(NC(Cc1c[nH]c2ccccc12)C(=O)O)/C(=C/c1ccco1)NC(=O)c1ccccc1 (stereo unspecified),0.05% (inactive)
12,Cc1ccnc(NC(=O)c2ccoc2C)c1,0.3% (inactive)
13,O=C(c1cc(-c2ccccc2O)on1)N1CCCC1,0.82% (inactive)

# System: Nuclear hormone receptor DAF-12 (Haemonchus contortus)
# Experiment: H. contortus DAF-12 receptor agonists, confirmation, cell-based, luminescence, HEK293, lit1-tk-luc, triplicate (AID 743032);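 also: 0% = DMSO only wells and 100% = 3 µM Δ7-dafachronic acid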
# Settings: HEK293 hcDAF-12 lit1-tk-luc reporter, at 6.8 µM, stronger effect = higher value, % of Δ7-dafachronic acid response
row,Structure (SMILES),activation
1,CN(CC(=O)Nc1cccc(F)c1)C(=O)C1CC(=O)N(CCc2ccccc2)C1 (stereo unspecified),4.2% (inactive)
2,COc1ccc(C2COC(=O)C2=N)c(NC(=O)c2ccccc2)c1 (stereo unspecified),4.45% (inactive)
3,N#Cc1c(NC(=O)C2CCCO2)sc2c1CCCCC2 (stereo unspecified),6.65% (active)
4,Cc1ccccc1Nc1nnc(SCC(=O)c2cc3ccccc3o2)s1,1.9% (inactive)
5,NNc1nc2c(Cl)cccc2s1,1.23% (inactive)
6,CCc1ccc(-c2cc(C(=O)NN3CCN(C)CC3)c3ccccc3n2)cc1,0.58% (inactive)
7,CC(=O)N1CCN(c2ccccc2NC(=S)NC(=O)c2cc3ccccc3o2)CC1,1.71% (inactive)
8,c1ccc2sc(NN=C3CCCC3)nc2c1,6.89% (active)
9,CCc1cc2c(=O)c(-c3ccon3)c(N)oc2cc1OC,6.18% (active)
10,Cc1ccccc1C(=O)N[C@H](C(=O)N1CCC[C@H]1C(=O)NCc1ccccc1)C(C)C,0.18% (inactive)
11,O=C(NC(Cc1c[nH]c2ccccc12)C(=O)O)/C(=C/c1ccco1)NC(=O)c1ccccc1 (stereo unspecified),3.64% (inactive)
12,Cc1ccnc(NC(=O)c2ccoc2C)c1,3.77% (inactive)
13,O=C(c1cc(-c2ccccc2O)on1)N1CCCC1,6.57% (active)
